These results are taken from article PMC4096895 (Organic & biomolecular chemistry, 2014).

One series is described as follows: Amidine stability assay. It is filed as physicochemical. In short, it runs like this:
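Test compound kept as a 0.168 M stock in nanopure water at ambient temperature, and aliquots were diluted into the incubation buffer. Samples were flash-frozen in liquid nitrogen and stored at −18°C until analysis. Quantification was by HPLC on a carbohydrate Na+ (8%) column at 80°C, with nanopure water as eluent at 0.4 mL/min and light-scattering detection.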

Series [1] has as its target β-galactosidase (A. oryzae) (Aspergillus oryzae, UniProt Q2UCU3). In words: Assay for the inhibited enzymatic substrate hydrolysis. The conditions noted are these: 50 mM acetate buffer pH 5.0, 30 °C. It is filed as biochemical.
Series [2] has as its system β-galactosidase (A. oryzae). In words: Assay for enzymatic substrate hydrolysis. It is filed as biochemical, Aspergillus oryzae. Conditions: 50 mM acetate buffer pH 5.0, 30 °C, no inhibitor.
Series [3] can be described thus: Water solubility under the kinetic assay conditions. It is filed as physicochemical. The conditions noted are these: under the used assay condition (50 mM acetate buffer pH 5).

Usually Ki stands for the equilibrium dissociation constant of an inhibitor or competing ligand from its target. Broadly, the Km is the concentration of substrate that gives half-maximal velocity. For orientation: kcat means the number of substrate molecules converted per active site and unit of time at saturation.

Sequence of β-galactosidase (A. oryzae) (Aspergillus oryzae, UniProt Q2UCU3) (Q2UCU3 19-1005): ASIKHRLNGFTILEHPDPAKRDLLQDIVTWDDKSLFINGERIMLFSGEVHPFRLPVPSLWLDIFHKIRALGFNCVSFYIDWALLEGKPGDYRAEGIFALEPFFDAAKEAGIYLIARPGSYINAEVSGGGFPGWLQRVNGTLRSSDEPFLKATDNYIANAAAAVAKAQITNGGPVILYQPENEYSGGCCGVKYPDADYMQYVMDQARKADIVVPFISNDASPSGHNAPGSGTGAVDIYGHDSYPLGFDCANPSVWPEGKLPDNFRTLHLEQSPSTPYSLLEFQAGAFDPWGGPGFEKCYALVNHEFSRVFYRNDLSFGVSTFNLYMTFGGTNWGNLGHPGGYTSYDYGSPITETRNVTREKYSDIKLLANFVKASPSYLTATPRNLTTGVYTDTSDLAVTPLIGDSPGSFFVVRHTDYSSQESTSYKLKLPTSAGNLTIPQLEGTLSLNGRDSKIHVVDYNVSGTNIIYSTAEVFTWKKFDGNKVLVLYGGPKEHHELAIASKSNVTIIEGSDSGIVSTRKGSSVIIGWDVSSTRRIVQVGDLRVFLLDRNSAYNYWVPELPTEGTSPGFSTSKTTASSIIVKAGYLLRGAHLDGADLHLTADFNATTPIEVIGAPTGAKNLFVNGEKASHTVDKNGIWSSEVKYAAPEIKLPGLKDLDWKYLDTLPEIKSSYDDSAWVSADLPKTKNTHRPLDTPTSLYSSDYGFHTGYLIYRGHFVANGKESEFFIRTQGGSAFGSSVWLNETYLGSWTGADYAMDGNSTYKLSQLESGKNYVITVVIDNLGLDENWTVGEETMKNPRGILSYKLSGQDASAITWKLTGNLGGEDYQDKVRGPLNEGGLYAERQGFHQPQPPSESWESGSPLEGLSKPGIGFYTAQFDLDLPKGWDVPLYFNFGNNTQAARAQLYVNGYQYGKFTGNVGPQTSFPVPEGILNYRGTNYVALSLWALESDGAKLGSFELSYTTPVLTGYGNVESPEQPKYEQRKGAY

For `Cc1ccc(CN=C2N[C@H](CO)[C@H](O)[C@H](O)[C@H]2O)cc1` [1d, p-methylbenzyl-D-galactonoamidine], the stability result in “Amidine stability assay” (5 mM CAPS buffer at pH 10.5 and 0°C, preliminary results) was “sufficient stability”; in the series “Amidine stability assay” (5 mM TAPS buffer at pH 9 and 10°C, preliminary results), “sufficient stability”; in “Amidine stability assay” (50 mM CAPS buffer at pH 10.5 and 72°C), “insufficient stability”. In addition, in “Amidine stability assay” (acetate buffer at 30°C, same amount of time (3h)), the “stability (HPLC)” value was “no evidence for compound decomposition”. This compound also gave a time found stable in the series “Amidine stability assay” (nanopure water at 30, 50 or 72°C) of no less than 3 h. In addition, the Ki in series [1] (substrate 2a) is 23.3 nM; in series [1] (substrate 2b) it was 14.1 nM; in series [1] (substrate 2c), 13.3 nM; in series [1] (substrate 2e), 16.5 nM; in series [1] (substrate 2f), 24.6 nM; in series [1] (substrate 2g), 55.7 nM. Also, the inhibition constant Ki in series [1] (substrate 2i) was 11.5 nM; in series [1] (substrate 2k), 8 nM; in series [1] (substrate 2h), 15.1 nM; in series [1] (substrate 2d), 11.6 nM.

Regarding `OCC1NC(=NCc2cccc(F)c2)C(O)C(O)C1O` [1f, 3-fluorobenzyl-D-galactonoamidine], the Ki in series [1] (substrate 2a) worked out at 16.4 nM; in series [1] (substrate 2b), 22.3 nM; in series [1] (substrate 2c), 18.1 nM; in series [1] (substrate 2e), 14.2 nM; in series [1] (substrate 2f), 30.3 nM; in series [1] (substrate 2g), 58.1 nM. Moreover, the inhibitory constant (Ki) in series [1] (substrate 2i) was 13.7 nM; in series [1] (substrate 2k), 20.3 nM; in series [1] (substrate 2h) it was 22.8 nM; in series [1] (substrate 2d), 13.3 nM.

With `O=[N+]([O-])c1ccccc1O[C@@H]1O[C@H](CO)[C@H](O)[C@H](O)[C@H]1O` [2a, 2-nitrophenyl-β-D-galactopyranoside, reference compound], in series [2], the Km was 1270 µM and the catalytic constant (kcat) was found to be 76.5 s⁻¹.

Consider `Cc1ccc(O[C@@H]2O[C@H](CO)[C@H](O)[C@H](O)[C@H]2O)c([N+](=O)[O-])c1` [2b, 4-Methyl-2-nitrophenyl-β-D-galactopyranoside], for which, in series [2], the Km is 1490 µM and the catalytic constant (kcat) amounted to 80.13 s⁻¹.

For `O=[N+]([O-])c1cc(F)ccc1O[C@@H]1O[C@H](CO)[C@H](O)[C@H](O)[C@H]1O` [2c, 4-Fluoro-2-nitrophenyl-β-D-galactopyranoside], in series [2], the Km was found to be 1240 µM and the kcat was 77.63 s⁻¹.

`O=[N+]([O-])c1cc(Cl)ccc1O[C@@H]1O[C@H](CO)[C@H](O)[C@H](O)[C@H]1O` [2d, 4-Chloro-2-nitrophenyl-β-D-galactopyranoside]: in series [2], the Km came to 960 µM and the kcat turned out to be 68.97 s⁻¹.

For the compound `O=[N+]([O-])c1cc(Br)ccc1O[C@@H]1O[C@H](CO)[C@H](O)[C@H](O)[C@H]1O` [2e, 4-Bromo-2-nitrophenyl-β-D-galactopyranoside], in series [2], the Km stood at 1100 µM and the kcat came out at 64.7 s⁻¹.

As for `O=[N+]([O-])c1ccc(F)cc1O[C@@H]1O[C@H](CO)[C@H](O)[C@H](O)[C@H]1O` [2f, 5-Fluoro-2-nitrophenyl-β-D-galactopyranoside], in series [2], the Km amounted to 1780 µM and the turnover number (kcat) turned out to be 64.77 s⁻¹.

With `Cc1ccc([N+](=O)[O-])c(O[C@@H]2O[C@H](CO)[C@H](O)[C@H](O)[C@H]2O)c1` [2g, 5-Methyl-2-nitrophenyl-β-D-galactopyranoside], in series [2], the Michaelis-Menten constant (Km) stood at 4270 µM and the kcat stood at 70.15 s⁻¹.

With `O=[N+]([O-])c1ccc(O[C@@H]2O[C@H](CO)[C@H](O)[C@H](O)[C@H]2O)cc1` [2h, 4-nitrophenyl-β-D-galactopyranoside, reference compound], in series [2], the Km is 840 µM and the catalytic constant (kcat) was found to be 53.97 s⁻¹.

`O=[N+]([O-])c1ccc(O[C@@H]2O[C@H](CO)[C@H](O)[C@H](O)[C@H]2O)c(F)c1` [2i, 2-Fluoro-4-nitrophenyl-β-D-galactopyranoside]: in series [2], the Michaelis-Menten constant (Km) is 920 µM and the catalytic constant (kcat) was determined as 61.17 s⁻¹.

Turning to `O=[N+]([O-])c1ccc(O[C@@H]2O[C@H](CO)[C@H](O)[C@H](O)[C@H]2O)c(Cl)c1` [2k, 2-Chloro-4-nitrophenyl-β-D-galactopyranoside], in series [2], the Michaelis-Menten constant (Km) came to 700 µM and the catalytic constant (kcat) was 39.68 s⁻¹.

In the case of `COc1ccc(O[C@@H]2O[C@H](CO)[C@H](O)[C@H](O)[C@H]2O)c([N+](=O)[O-])c1` [2p, 4-Methoxy-2-nitrophenyl-β-D-galactopyranoside], the water solubility result in series [3] is “surprising low water solubility”.
